Reference: ChEMBL document CHEMBL1157203, “Synthesis and cytotoxic activity of gamma-aryl substituted alpha-alkylidene-gamma-lactones and alpha-alkylidene-gamma-lactams” (Bioorg Med Chem, 2008)
Where “and” joins values, the source holds several entries; their conditions need not be identical. Equal entries are not always repeated.

What was measured:
Type in all cases: functional, cell-based
NALM-6 = test: Cytotoxicity against human NALM6 cells after 48 hrs by MTT assay
Outline: (§1)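 HL-60 (promyelocytic) and NALM-6 (lymphoblastic) cells grown in RPMI 1640 with 10% heat-inactivated FBS, streptomycin and penicillin, 37 °C, 5% CO2. Exponentially growing cells seeded at 8×10^3/well. Compounds prepared fresh from DMSO stocks and tested at 10^-7 to 10^-3 M for 46 h, then MTT 2 h. Formazan dissolved in 20% SDS/50% DMF pH 4.7, absorbance 562 and 630 nm. IC50 taken from concentration-response curves, means of at least 6 repeats ± SD.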

HL-60 = test: Cytotoxicity against human HL60 cells after 48 hrs by MTT assay; outline: as §1
L1210 = test: Cytotoxicity against mouse L1210 cells after 48 hrs by tetrazolium dye method

With `C=C1CC(c2ccccc2)OC1=O` (configuration not stated) the IC50 (NALM-6; Homo sapiens, NALM-6, 48 h) was 9.13 µM, the IC50 (HL-60; Homo sapiens, HL-60, 48 h) was 36.9 µM and the IC50 (L1210; Mus musculus, L1210, 48 h) was 1.4 µM.

With `C=C1CC(c2ccc(OC)cc2)N(C)C1=O` (configuration not stated) the IC50 (NALM-6; Homo sapiens, NALM-6, 48 h) was 523 µM, the IC50 (HL-60; Homo sapiens, HL-60, 48 h) was 611 µM and the IC50 (L1210; Mus musculus, L1210, 48 h) was > 50 µM.

In the case of `C=C1C(=O)OC(c2ccccc2)C1C` (configuration not stated), the IC50 (NALM-6; Homo sapiens, NALM-6, 48 h) is reported as 7.91 µM, the IC50 (NALM-6; nalm-6) is reported as 7.91 µM and the IC50 (HL-60; Homo sapiens, HL-60, 48 h) is reported as 8.97 µM. For the same compound, the IC50 (HL-60; hl-60) was 8.97 µM and the IC50 (L1210; l1210) was 4 µM and 28 µM.

`C=C1C(=O)OC(c2ccc(Br)cc2)C1C` (configuration not stated) was tested, and the IC50 (HL-60; hl-60) was 41.8 µM and 5.05 µM and the IC50 (L1210; l1210) was 7.5 µM and 1.55 µM.

`C=C1CC(c2cccc3ccccc23)OC1=O` (configuration not stated) gave an IC50 (NALM-6; Homo sapiens, NALM-6, 48 h) of 3.86 µM, an IC50 (HL-60; Homo sapiens, HL-60, 48 h) of 4.42 µM and an IC50 (L1210; Mus musculus, L1210, 48 h) of 4.3 µM.

With `C=C1CC(c2ccc(Br)cc2)OC1=O` (configuration not stated) the IC50 (NALM-6; Homo sapiens, NALM-6, 48 h) was 85.3 µM, the IC50 (HL-60; Homo sapiens, HL-60, 48 h) was 20.3 µM and the IC50 (L1210; Mus musculus, L1210, 48 h) was 1.3 µM.

In the case of `CC(C)/C=C1\CC(c2ccccc2)N(C)C1=O` (configuration not stated), the IC50 (NALM-6; Homo sapiens, NALM-6, 48 h) is reported as 351 µM, the IC50 (HL-60; Homo sapiens, HL-60, 48 h) is reported as 81.3 µM and the IC50 (L1210; Mus musculus, L1210, 48 h) is reported as > 50 µM.

`C=C1C(=O)OC(c2ccc(OC)cc2)C1C` (configuration not stated) was tested, and the IC50 (NALM-6; nalm-6) was 38.6 µM and 5.23 µM, the IC50 (HL-60; hl-60) was 37.9 µM and 5.69 µM and the IC50 (L1210; l1210) was 14.2 µM and 3.65 µM.

For `O=C1OC(c2ccccc2)C/C1=C\c1ccccc1` (configuration not stated), the IC50 (NALM-6; Homo sapiens, NALM-6, 48 h) was 497 µM, the IC50 (HL-60; Homo sapiens, HL-60, 48 h) was > 1000 µM and the IC50 (L1210; Mus musculus, L1210, 48 h) was > 50 µM.

For `C=C1CC(c2ccccc2)N(C)C1=O` (configuration not stated), the IC50 (NALM-6; Homo sapiens, NALM-6, 48 h) was 553 µM, the IC50 (HL-60; Homo sapiens, HL-60, 48 h) was 989 µM and the IC50 (L1210; Mus musculus, L1210, 48 h) was > 50 µM.

With `CC(C)/C=C1/CC(c2ccccc2)OC1=O` (configuration not stated) the IC50 (NALM-6; Homo sapiens, NALM-6, 48 h) was 483 µM, the IC50 (HL-60; Homo sapiens, HL-60, 48 h) was 159 µM and the IC50 (L1210; Mus musculus, L1210, 48 h) was > 50 µM.

With `C=C1CC(c2ccc(Br)cc2)N(C)C1=O` (configuration not stated) the IC50 (NALM-6; Homo sapiens, NALM-6, 48 h) was 141 µM, the IC50 (HL-60; Homo sapiens, HL-60, 48 h) was 220 µM and the IC50 (L1210; Mus musculus, L1210, 48 h) was > 50 µM.
